STAT1 inh – inhibitors of IFN-gamma induced STAT1 signaling; NIH 3T3 STAT1-luciferase reporter, luminescence; 200,000 compounds, 0.35% hits; inhibition, % at 5.5 µM;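 active means inhibition above a set limit, the mean inhibition across all tested compounds plus 3 SD, cut at about 34% in these data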;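 further: 0% = IFN-gamma with DMSO and 100% = IFN-gamma with 300 µM nifuroxazide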
STAT3 act-1 – STAT3 signaling activation. U3A cells, IL-6 STAT3-luciferase reporter, luminescence; 100% = signal with IL-6 EC80 alone. activation (% of control), % at 5.6 µM. 190,000 compounds, 0.91% hits. AID 871;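 active means activation above the screen-wide mean of compound activation plus 3 SD, cut at about 130% in these data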;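 further: 0% = background luminescence of wells with medium and substrate only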
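Material: human STAT1-deficient U3A cells with stable STAT3-luciferase reporter / Probe or stimulus: IL-6 stimulus at 33 ng/mL final / Schedule: 1 h compound pre-exposure, 6 h IL-6 stimulation, 37 °C / Technique: luminescence / Read-out basis: percent of IL-6-only median luminescence / Control set: IL-6-only high control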
STAT3 blocker – inhibitors of IL-6 induced STAT3 signaling. 190,000 compounds, 0.89% hits. inhibition, % at 5.5 µM. U3A cells, IL-6 STAT3-luciferase reporter, luminescence; host cell line lacks STAT1;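 active means inhibition above the mean inhibition across all screened compounds plus 3 SD, cut at about 44% in these data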;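 further: 0% = DMSO only wells and 100% = 100 µM nifuroxazide control wells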
APP 5'UTR act – APP 5'UTR luciferase reporter activation; SH-SY5Y APP 5'UTR luciferase reporter, luminescence; zero percent = DMSO vehicle wells; activation, % at 2 µM; 190,000 compounds, 1% hits; AID 1276;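 active means activation above a set limit, based on mean plus 3 SD of controls, cut at about 140% in these data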
NF-kB expr up – raises NF-kB expression in human neuronal cells; fold change at 12.5 µM; NF-kB reporter expression; active compounds read high; 190,000 compounds, 1.6% hits; in the data active means fold change above about 3.3
STAT1 act-1 – increases IFN-gamma driven STAT1 reporter signal; NIH 3T3 STAT1-luciferase reporter, luminescence; 100% = IFN-gamma alone, no compound; activation (% of control), % at 5.5 µM; 200,000 compounds, 2.6% hits;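 active means activation above the screen-wide mean activation plus 3 SD, cut at about 130% in these data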;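 further: raw ratio to IFN-gamma control signal so 100% means no change and 0% no light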
STAT3 act-2 – STAT3 activation, confirmation assay. U3A STAT3-luciferase reporter, IL-6 potentiation, luminescence; U3A cells lack STAT1; 100 means same as IL-6 alone. shares compounds with STAT3 act-1. potentiation (% of control), % at 5.7 µM. 1,200 compounds, 64% hits. AID 1267;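 active means percent activation of the STAT3 luciferase reporter above a set limit taken from the earlier primary screen, cut at about 130% in these data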;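 further: 0% = background signal of medium plus substrate and 100% = median of IL-6 with DMSO wells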
NFkB act STAT3ct – counter-screen for STAT3 activators: NF-kappaB activation; shares compounds with STAT3 act-1; 1,200 compounds, 11% hits; activation (% of control), % at 5.7 µM; human cells, NF-kappaB reporter activation; AID 1309; in the data active means activation above about 120%;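 further: reporter induced by TNF-alpha stimulation; 100% = median of stimulated DMSO wells and 0% = no signal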
STAT1 act-2 – counter-screen for STAT3 activators: STAT1 activation | shares compounds with STAT3 act-1 | NIH 3T3 STAT1-luciferase reporter, IFN-gamma, luminescence | 1,200 compounds, 13% hits | AID 1318 | activation (% of control), % at 5.7 µM;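 active means activation above the solvent-only control well mean plus 3 SD, set per screening run, cut at about 120% in these data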;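 further: 100% = IFN-gamma with DMSO median signal so 100% means no change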
Active calls of the source: *; · = no result shown. Hits are enriched below; roughly 4.9% of the tested compounds scored in any of these assays.

SMILES	STAT1 inh	STAT3 act-1	STAT3 blocker	APP 5'UTR act	NF-kB expr up	STAT1 act-1	STAT3 act-2	NFkB act STAT3ct	STAT1 act-2
COc1cc2c(cc1OC)CN(CC(=O)Nc1ccccc1C#N)CC2	4	159*	-64	5	0.76	96	138*	104	94
COc1ccc(C2c3[nH]c4ccccc4c3CCN2C(=O)c2ccc(=O)n(C)n2)c(F)c1 (stereo not drawn)	-10	148*	-50	16	1.4	107	153*	104	108
O=C(COC(=O)c1ccncc1)Nc1cc(Cl)c(Cl)cc1Cl	6	101	3	8	1.1	95	·	·	·
CCOc1cc(N2CCOCC2)c(OCC)cc1NC(=O)COC(=O)c1cc2ccccc2cc1O	4	105	-6	14	1.3	96	·	·	·
O=C(NC(=S)Nc1nc2c(ccc3ccccc32)s1)c1cccs1	0	140*	-47	7	0.75	100	142*	100	80
CCCC(=O)Nc1nc2ccc(C(=O)OCC)cc2s1	-30	107	0	61	2.3	127	·	·	·
COc1cc2c(cc1NC(=O)C(C)Sc1cccc[n+]1[O-])oc1ccccc12 (stereo not drawn)	-18	136*	-43	36	1.8	116	139*	112	115
COc1ccc(C(=O)Nc2nc3ccc(S(C)(=O)=O)cc3s2)cc1OC	-3	85	18	9	0.57	103	·	·	·
CCC(=NCc1ccco1)c1c(C(F)(F)F)[nH]n(-c2nc3ccccc3s2)c1=O	-22	76	33	17	0.49	120	·	·	·
CCn1cc([N+](=O)[O-])c(C(=O)N2N=C(c3ccc4ccccc4c3)CC2c2ccccc2O)n1 (stereo not drawn)	-8	151*	-58	7	0.54	104	138*	102	102
COc1ccc(-c2nc(SC(CC(=O)NCCN3CCOCC3)c3cccs3)n[nH]2)cc1 (stereo not drawn)	-5	105	-1	10	1	102	·	·	·
Fc1ccc(Oc2ncccn2)c(F)c1	-2	92	14	-2	1.2	101	·	·	·
Cc1nc(NC(=O)c2ccco2)sc1-c1csc(Nc2ccc(Cl)cc2)n1	2	146*	-56	5	0.96	98	124	102	101
COc1ccc(OC)c(NC(=O)c2cc3ccccc3o2)c1	-8	136*	-43	2	1.1	108	129	109	112
CCOC(=O)c1c(C)n(OCc2ccccc2)c2ccc3c(no[n+]3[O-])c12	-11	102	2	0	1.3	109	·	·	·
Fc1ccccc1C1c2cccn2CCN1C(=S)Nc1ccc(Br)cc1 (stereo not drawn)	-7	98	4	8	1.3	104	·	·	·
Cc1nc(NC(=O)CC(C)C)sc1-c1csc(Nc2ccc(Cl)cc2)n1	6	141*	-51	14	0.91	95	120	100	99
Cc1[nH]n(-c2ccc([N+](=O)[O-])cc2)c(=O)c1C=NCCc1c(C)[nH]c2ccccc12	1	81	24	-4	0.69	99	·	·	·
Cc1ccc(-c2nc(NCCN3CCOCC3)c3ccccc3n2)cc1	2	181*	-81	19	0.75	98	169*	105	98
CC(=O)N/C(=C\c1ccccc1)C(=O)Nc1ccccc1C	-2	98	6	9	1.2	101	·	·	·
CCC(=O)Nc1cccc(-c2nc3ccccc3o2)c1	-10	95	8	-13	1.5	109	·	·	·
O=C(Nc1ccccc1N1CCN(C(=O)c2ccc(Cl)cc2)CC1)c1cc2ccccc2o1	2	147*	-48	-14	0.38	98	123	98	105
CC(=O)N1N=C(c2ccc(C)cc2)OC1c1ccc(C)cc1 (stereo not drawn)	-24	116	-14	29	1.8	122	·	·	·
CCCNC(=O)N1CCN(Cc2ccco2)CC1	-5	106	-1	-15	1.3	102	·	·	·
CC(=O)c1cccc(NC(=O)N2CCC(NC(=O)C34CC5CC(CC(C5)C3)C4)CC2)c1	-10	91	12	-11	1.2	108	·	·	·
SMILES	STAT1 inh	STAT3 act-1	STAT3 blocker	APP 5'UTR act	NF-kB expr up	STAT1 act-1	STAT3 act-2	NFkB act STAT3ct	STAT1 act-2
CCOC(=O)c1[nH]c(C)c(C(=O)OCC(=O)N(C)C2CCS(=O)(=O)C2)c1C (stereo not drawn)	-10	97	6	-3	1.6	107	·	·	·
O=C(NS(=O)(=O)Oc1ccc(F)c(Cl)c1)OC[C@@H]1CCCN2CCCCC12 (stereo partly drawn)	-4	105	6	10	0.87	102	·	·	·
COCCCNC(=O)CCC(=O)NNc1nc2ccccc2c2nc(C)nn12	-3	106	-2	6	1.2	100	·	·	·
CCOC(=O)C1=C(NC(=S)NC(=O)c2ccccc2)c2ccccc2CC1C(C)C (stereo not drawn)	-4	139*	-41	-6	3.7*	103	126	74	105
COc1ccc(Nc2nc(C)cc(C)c2C#N)cc1	0	137*	-44	-4	1.2	100	150*	107	112
Cc1ccc(NC(=S)N(Cc2ccc(Cl)cc2)Cc2ccc(C(=O)O)cc2)cc1Cl	3	109	-9	-11	1.1	96	·	·	·
CC(CCc1ccccc1)NC(=O)Cc1cccs1 (stereo not drawn)	10	102	0	-3	0.97	89	·	·	·
CCOc1ccccc1-n1nnnc1SCc1nc2ccccc2s1	-17	166*	-70	36	0.85	116	156*	119	128*
COCCN=c1scc(-c2ccco2)n1/N=C/c1ccc(O)c(O)c1O	23	104	-3	1	1.2	78	·	·	·
Cc1ccc2cccnc2c1NC(=S)NC(=O)c1ccccc1	13	153*	-58	·	0.7	88	152*	99	92
Cc1ccc(O)c(-c2cc(-c3ccccc3F)[nH]n2)c1	-10	160*	-65	40	4.3*	109	148*	117	111
O=C(CSc1nnc(-c2ccccc2Cl)o1)Nc1ccccn1	-21	94	13	129	2.3	117	·	·	·
O=C1OCC(CO)(CO)N=C1NNc1ccc(Cl)c(Cl)c1	4	105	2	7	1.5	96	·	·	·
Clc1cccc(/C=N/Nc2nnc(Cl)c3ccccc23)c1	0	140*	-39	4	1.6	100	128	113	117
O=c1c2ccccc2nc(SCc2nc3ccccc3s2)n1CCCO	-29	137*	-35	50	1.1	127	151*	121*	151*
O=C(NN=C1CCCCCCC1)c1ccc2ccccc2n1	-12	154*	-63	16	1.3	110	140*	107	119

Assay outcomes deposited in PubChem BioAssay by several laboratories.
